Measured values reported in ChEMBL document CHEMBL3763118, “Trioxolane-Mediated Delivery of Mefloquine Limits Brain Exposure in a Mouse Model of Malaria” (ACS Med Chem Lett, 2015).
The source made the active and inactive calls. No cut-off for these calls is given here.

Legend:
[1] = Ratio of drug level in human blood to plasma; type: ADME, cell-free; conditions: whole blood and plasma
Plasmodium falciparum = experiment: Antiplasmodium activity against Plasmodium falciparum W2 by flow cytometry; type: functional, organism-based
Outline: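 Activity against P. falciparum, reported as EC50, the mean of three or six separate determinations.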

Plasmodium berghei [2] = experiment: Antimalarial activity against Plasmodium berghei infected in Swiss-Webster mouse assessed as mouse survival at 9.5 mg/kg qd for 4 days administered via oral gavage; type: functional, organism-based
Outline: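 Female Swiss-Webster mice (n = 5 per arm) were inoculated with 10^6 P. berghei parasites. Oral gavage once daily for 4 days, starting on the day of inoculation; doses were equimolar across compounds. Parasitemia, morbidity and survival were followed daily for 28 days, with euthanasia as the protocol required.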

[3] = Stability in human plasma after 120 mins by LC/MS analysis; type: ADME, cell-free; conditions: read-out: Stability
Outline: (§1)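 Compounds were incubated at 37 °C in human plasma or whole blood for 240 min (120 min in some plasma cases). The value is the percent of parent remaining.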

Plasmodium berghei [4] = experiment: Antimalarial activity against Plasmodium berghei infected in Swiss-Webster mouse assessed as mouse survival upto day 28 at 10 mg/kg qd for 4 days administered via oral gavage; type: functional, organism-based
Outline: (§2)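 Female Swiss-Webster mice (n = 5 per arm) inoculated with 10^6 P. berghei parasites. Compound or vehicle given by oral gavage once daily for 4 days, starting on the day of inoculation. Parasitemia, morbidity and mortality recorded daily over 28 days; mice euthanized as required by study protocol.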

[5] = Stability in human blood after 240 mins by LC/MS analysis; type: ADME; conditions: whole blood, read-out: Stability; outline: as §1
Plasmodium chabaudi [6] = experiment: Antimalarial activity against Plasmodium chabaudi infected in Balb/c mouse assessed as parastemia at 10 mg/kg, ip administered as single dose measured 4 day postinoculation (reference value: 4.6 +/- 0.5 %); type: functional
[7] = Stability in human plasma after 240 mins by LC/MS analysis; type: ADME, cell-free; conditions: read-out: Stability; outline: as §1
Plasmodium berghei [8] = experiment: Antimalarial activity against Plasmodium berghei infected in Swiss-Webster mouse assessed as decrease in parasitemia at 10 mg/kg qd for 4 days administered via oral gavage; type: functional, organism-based; outline: as §2
Plasmodium chabaudi [9] = experiment: Antimalarial activity against Plasmodium chabaudi infected in Balb/c mouse assessed as parastemia at 10 mg/kg, ip administered as single dose measured 7 day postinoculation (reference value: 34 +/- 2.3 %); type: functional
[10] = Drug level in Plasmodium chabaudi infected Balb/c mouse brain at 10 mg/kg, ip at 24 hrs by LC-MS/MS analysis; type: ADME, organism-based; conditions: read-out: Drug uptake
Outline: (§3)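 P. chabaudi-infected mice given a single 10 mg/kg i.p. dose. Blood and brain were sampled over 24 h and analysed for drug concentrations. Plasma concentration–time course used; brain levels reported at three time points.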

Plasmodium chabaudi [11] = experiment: Antimalarial activity against Plasmodium chabaudi infected in Balb/c mouse assessed as parastemia at 10 mg/kg, ip measured 13 day postinoculation; type: functional
[12] = Tmax in Plasmodium chabaudi infected Balb/c mouse plasma at 10 mg/kg, ip by LC-MS/MS analysis; type: ADME, organism-based; outline: as §3
Plasmodium chabaudi [13] = experiment: Antimalarial activity against Plasmodium chabaudi infected in Balb/c mouse assessed as parastemia at 16.5 mg/kg, ip measured 4 day postinoculation (reference value: 4.6 +/- 0.5 %); type: functional
Outline: (§4)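 Mice infected with P. chabaudi received one i.p. dose on day 4 postinoculation. Parasitemia (%) was measured on days 4, 7 and 13 postinoculation and reported as mean ± SEM. Animals in poor health were sacrificed on day 8 as the protocol required.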

Plasmodium chabaudi [14] = experiment: Antimalarial activity against Plasmodium chabaudi infected in Balb/c mouse assessed as parastemia at 8 mg/kg, ip measured 7 day postinoculation (reference value: 34 +/- 2.3 %); type: functional; outline: as §4
[15] = AUC (infinity) in Balb/c mouse at 50 mg/kg, ip by LC-MS/MS analysis; type: ADME, organism-based; set-up: dose 50 mg/kg, time infinity, route intraperitoneal; conditions: in vivo
Outline: (§5)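 Noncompartmental plasma PK after one i.p. dose of 50 mg/kg in uninfected mice and in P. chabaudi-infected mice. Parameters are terminal t1/2, tmax, Cmax, AUCinf, CL/F, Vz/F, MRTlast and MRTinf. F is the fraction of drug reaching systemic exposure after the i.p. dose.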

Plasmodium chabaudi [16] = experiment: Antimalarial activity against Plasmodium chabaudi infected in Balb/c mouse assessed as parastemia at 50 mg/kg, ip measured 4 day postinoculation (reference value: 4.6 +/- 0.5 %); type: functional; outline: as §4
Plasma [17] = experiment: Prodrug activation in Plasmodium chabaudi infected Balb/c mouse plasma assessed as mefloquine level at 50 mg/kg, ip at 30 mins by LC-MS/MS analysis; type: organism-based; conditions: in vivo, 0.5 h
Outline: (§6)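 Infected mice (P. chabaudi) each got one i.p. dose of 50 mg/kg of the trioxolane conjugate. Blood and brain were collected over 24 h. Plasma and brain were analysed for intact conjugate and for released mefloquine.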

Plasmodium chabaudi [18] = experiment: Antimalarial activity against Plasmodium chabaudi infected in Balb/c mouse assessed as parastemia at 16.5 mg/kg, ip measured 7 day postinoculation (reference value: 34 +/- 2.3 %); type: functional; outline: as §4
[19] = Cmax in Balb/c mouse at 50 mg/kg, ip by LC-MS/MS analysis; type: ADME, organism-based; set-up: dose 50 mg/kg, route intraperitoneal; conditions: in vivo; outline: as §5
Plasmodium chabaudi [20] = experiment: Antimalarial activity against Plasmodium chabaudi infected in Balb/c mouse assessed as parastemia at 50 mg/kg, ip measured 13 day postinoculation; type: functional; outline: as §4
[21] = Mean residence time (infinity) in Balb/c mouse at 50 mg/kg, ip by LC-MS/MS analysis; type: ADME, organism-based; conditions: in vivo; outline: as §5
[22] = Terminal half life in Plasmodium chabaudi infected Balb/c mouse at 50 mg/kg, ip by LC-MS/MS analysis; type: ADME, organism-based; conditions: in vivo, read-out: beta t1/2 (converted); outline: as §5
[23] = Apparent volume of distribution during terminal phase in Balb/c mouse at 50 mg/kg, ip by LC-MS/MS analysis; type: ADME, organism-based; conditions: in vivo, read-out: Vz/F; outline: as §5
Brain = experiment: Prodrug activation in Plasmodium chabaudi infected Balb/c mouse brain assessed as mefloquine level at 50 mg/kg, ip at 24 hrs by LC-MS/MS analysis; type: organism-based; conditions: in vivo; outline: as §6
Plasmodium chabaudi [24] = experiment: Antimalarial activity against Plasmodium chabaudi infected in Balb/c mouse assessed as parastemia at 50 mg/kg, ip measured 7 day postinoculation (reference value: 34 +/- 2.3 %); type: functional; outline: as §4
[25] = AUC (infinity) in Plasmodium chabaudi infected Balb/c mouse at 50 mg/kg, ip by LC-MS/MS analysis; type: ADME, organism-based; set-up: dose 50 mg/kg, route intraperitoneal, time infinity; conditions: in vivo; outline: as §5
Plasmodium chabaudi [26] = experiment: Antimalarial activity against Plasmodium chabaudi infected in Balb/c mouse assessed as parastemia at 8 mg/kg, ip measured 4 day postinoculation (reference value: 4.6 +/- 0.5 %); type: functional; outline: as §4
[27] = Apparent volume of distribution during terminal phase in Plasmodium chabaudi infected Balb/c mouse at 50 mg/kg, ip by LC-MS/MS analysis; type: ADME, organism-based; conditions: in vivo, read-out: Vz/F; outline: as §5
Plasma [28] = experiment: Prodrug activation in Plasmodium chabaudi infected Balb/c mouse plasma assessed as mefloquine level at 50 mg/kg, ip at 24 hrs by LC-MS/MS analysis; type: organism-based; conditions: in vivo; outline: as §6
[29] = Apparent oral clearance in Plasmodium chabaudi infected Balb/c mouse at 50 mg/kg, ip by LC-MS/MS analysis; type: ADME, organism-based; conditions: in vivo; outline: as §5
[30] = Tmax in Plasmodium chabaudi infected Balb/c mouse plasma at 50 mg/kg, ip by LC-MS/MS analysis; type: ADME, organism-based; outline: as §6
[31] = Mean residence time (infinity) in Plasmodium chabaudi infected Balb/c mouse at 50 mg/kg, ip by LC-MS/MS analysis; type: ADME, organism-based; conditions: in vivo; outline: as §5
[32] = Apparent oral clearance in Balb/c mouse at 50 mg/kg, ip by LC-MS/MS analysis; type: ADME, organism-based; conditions: in vivo; outline: as §5
[33] = Tmax in Balb/c mouse at 50 mg/kg, ip by LC-MS/MS analysis; type: ADME, organism-based; conditions: in vivo; outline: as §5
[34] = Tmax in Plasmodium chabaudi infected Balb/c mouse at 50 mg/kg, ip by LC-MS/MS analysis; type: ADME, organism-based; conditions: in vivo; outline: as §5
Plasmodium chabaudi [35] = experiment: Antimalarial activity against Plasmodium chabaudi infected in Balb/c mouse assessed as parastemia at 16.5 mg/kg, ip measured 13 day postinoculation; type: functional; outline: as §4
[36] = Mean residence time (last) in Plasmodium chabaudi infected Balb/c mouse at 50 mg/kg, ip by LC-MS/MS analysis; type: ADME, organism-based; conditions: in vivo; outline: as §5
[37] = Mean residence time (last) in Balb/c mouse at 50 mg/kg, ip by LC-MS/MS analysis; type: ADME, organism-based; conditions: in vivo; outline: as §5
[38] = Terminal half life in Balb/c mouse at 50 mg/kg, ip by LC-MS/MS analysis; type: ADME, organism-based; conditions: in vivo, read-out: beta t1/2 (converted); outline: as §5
[39] = Cmax in Plasmodium chabaudi infected Balb/c mouse at 50 mg/kg, ip by LC-MS/MS analysis; type: ADME, organism-based; set-up: dose 50 mg/kg, route intraperitoneal; conditions: in vivo; outline: as §5

CC(C)(N)CNC(=O)C[C@H]1CC[C@]2(CC1)OOC1(O2)C2CC3CC(C2)CC1C3 (some centres undefined)
blood plasma ratio [1]: 1.5 | EC50 (Plasmodium falciparum): 2.5 nM

CC(C)(N)CNC(=O)O[C@H]1CCC[C@@]2(C1)OOC1(O2)C2CC3CC(C2)CC1C3 (some centres undefined)
Activity (Plasmodium berghei [2]): Active | remaining at 2 h [3]: 97% | EC50 (Plasmodium falciparum): 2.7 nM

O[C@@H](c1cc(C(F)(F)F)nc2c(C(F)(F)F)cccc12)[C@H]1CCCCN1 (racemic) [(S,R)-MEFLOQUINE]
Activity (Plasmodium berghei [4]): Active | remaining at 4 h [5]: 95% | blood plasma ratio [1]: 1.6 | Activity (Plasmodium chabaudi [6]): 4.8% | remaining at 4 h [7]: 97% | inhibition (Plasmodium berghei [8]): Active | Activity (Plasmodium chabaudi [9]): 0.02% | concentration at 24 h [10]: 1400 ng/mL | Activity (Plasmodium chabaudi [11]): 0% | EC50 (Plasmodium falciparum): 2.5 nM | Tmax [12]: 5 min

C[C@@H]1CC[C@H]2[C@@H](C)C(=O)O[C@@H]3O[C@@]4(C)CC[C@@H]1[C@]32OO4 [ARTEMISININ]
EC50 (Plasmodium falciparum): 9.3 nM

O=C(O[C@H]1CCC[C@@]2(C1)OOC1(O2)C2CC3CC(C2)CC1C3)N1CCCC[C@@H]1[C@@H](O)c1cc(C(F)(F)F)nc2c(C(F)(F)F)cccc12 (some centres undefined)
Activity (Plasmodium chabaudi [13]): 4.5% | Activity (Plasmodium chabaudi [14]): 33% | AUC(0-inf) [15]: 34100 ng·h/mL | Activity (Plasmodium chabaudi [16]): 5.4% | remaining at 4 h [5]: 85% | Drug metabolism (Plasma [17]): metabolite_notdetected | Activity (Plasmodium chabaudi [18]): 0.7% | blood plasma ratio [1]: 0.7 | remaining at 4 h [7]: 94% | Cmax [19]: 3620 ng/mL | Activity (Plasmodium chabaudi [20]): 0% | MRT inf [21]: 11 h | half-life [22]: 8.6 h | Vd/F [23]: 17.8 L/kg | Drug metabolism (Brain): 250 ng/mL | Activity (Plasmodium chabaudi [24]): 0% | AUC(0-inf) [25]: 13600 ng·h/mL | Activity (Plasmodium chabaudi [26]): 4.8% | Vd/F [27]: 45.5 L/kg | Drug metabolism (Plasma [28]): metabolite_detected | EC50 (Plasmodium falciparum): 3 nM | CL/F [29]: 61.2 mL/min/kg | Tmax [30]: 0.5 h | MRT inf [31]: 10.6 h | CL/F [32]: 24.5 mL/min/kg | Tmax [33]: 1 h | Tmax [34]: 2 h | Activity (Plasmodium chabaudi [35]): 0.65% | MRT last [36]: 6.43 h | MRT last [37]: 6.93 h | half-life [38]: 8.41 h | Cmax [39]: 1570 ng/mL
